SR-BI HDL uptake = inhibitors of mouse SR-BI mediated HDL lipid uptake; Q61009; ldlA[mSR-BI] CHO cells, DiI-HDL uptake fluorescence, 3 h; inhibition, % at 12.5 µM; 320,000 tested, 0.96% active; AID 488896;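 active = mean replicate inhibition of at least 70% and a set share of replicates each scoring 70 or more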;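 note: 0% = median of neutral control wells and 100% = median of positive control wells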
SR-BI DiI-HDL act = enhances SR-BI lipid uptake from DiI-HDL. CHO ldlA[mSR-BI] cells, DiI-HDL uptake fluorescence, 3 h; 100 = double the neutral-control signal. activation, % at 12.5 µM. 320,000 tested, 0.096% active. AID 504775;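 active = mean replicate activation of at least 60% and every replicate at or above 60%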;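 note: 0% = median plate neutral-control signal and 100% = twice that signal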
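System: CHO ldlA[mSR-BI] cells / Medium: HEPES-buffered (25 mM, pH 7.4) F12 plus 0.5% BSA / Probe or stimulus: labelled HDL, 10 µg/mL / Doses: single compound concentration, delivered by pin transfer / Schedule: 3 h, 37 °C / Measured by: DiI fluorescence, bottom read / Measure: cell-associated DiI fluorescence as measure of HDL uptake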
CAL PDZ FP-1 = CAL PDZ (human) peptide binding inhibition | Q9HD26 | purified CAL PDZ, TMR-peptide fluorescence polarization, 1 h | inhibition, % at 24.9 µM | 300,000 tested, 0.92% active;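 active = mean inhibition of at least 30% with at least half of replicates also reaching 30%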;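 note: 0% = DMSO neutral control and 100% = excess unlabeled competitor peptide PRC23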
ATG4B inhibitor = inhibitors of human ATG4B cysteine protease; Q9Y4P1; ATG4B cleavage of LC3-PLA2, NBD-HPC fluorescence, 1 h; inhibition, % at 8.33 µM; 340,000 tested, 0.51% active; AID 504462; in the data active = inhibition above about 40%
Target sequence (Q9Y4P1 whole entry, looked up): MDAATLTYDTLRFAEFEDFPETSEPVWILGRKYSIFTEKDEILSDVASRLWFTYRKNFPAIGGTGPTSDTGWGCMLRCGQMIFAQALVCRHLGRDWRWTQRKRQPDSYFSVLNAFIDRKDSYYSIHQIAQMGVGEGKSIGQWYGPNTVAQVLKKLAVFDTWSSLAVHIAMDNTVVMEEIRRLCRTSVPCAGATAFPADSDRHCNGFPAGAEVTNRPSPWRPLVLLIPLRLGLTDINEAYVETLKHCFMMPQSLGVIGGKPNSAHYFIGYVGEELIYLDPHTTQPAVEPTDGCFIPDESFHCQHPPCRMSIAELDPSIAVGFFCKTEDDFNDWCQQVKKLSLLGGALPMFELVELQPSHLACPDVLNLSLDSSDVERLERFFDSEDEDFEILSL
CAL PDZ FP-2 = inhibitors of human CAL PDZ peptide binding. 330,000 tested, 0.02% active. inhibition, % at 20 µM. Q9HD26. purified CAL PDZ, TMR-peptide fluorescence polarization, 1 h;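 active = highest replicate inhibition of at least 40%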;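 note: plate controls were DMSO neutral control wells for no effect and unlabeled competitor peptide control wells for full effect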
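Control set: unlabelled peptide and DMSO controls / Material: purified CerCALP PDZ construct / Timing: 1 h incubation at room temperature before polarization reading / Doses: 20 µM, one dose / Detection: fluorescence polarization (mP)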
DiI quencher = counter-screen for SR-BI lipid transfer inhibitors: DiI fluorescence quenchers | shares compounds with SR-BI HDL uptake | cell-free DiI-HDL fluorescence quenching, 30 min | AC50, µM (top dose mostly 35 µM), inactives show at the highest dose activity change, negative = quenching | 470 tested, 20% active | AID 540326;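 active = quenching, a falling signal, with AC50 below a set limit tied to the top valid dose, actives reach about 32 µM in these data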
ATG4B confirm = confirmation of human ATG4B inhibitors. shares compounds with ATG4B inhibitor. ATG4B protease fluorescent substrate cleavage assay. inhibition, % at 8.33 µM. 320 tested, 92% active. AID 504757; in the data active = inhibition above about 39%
PLA2 counter = inhibits human PLA2, flagging false ATG4B inhibitors. shares compounds with ATG4B inhibitor. purified PLA2, NBD-C6-HPC fluorescence, 45 min. inhibition, % at 8.33 µM. 1,600 tested, 66% active. AID 588402; in the data active = inhibition above about 50%
Target sequence (P04054 whole entry, looked up): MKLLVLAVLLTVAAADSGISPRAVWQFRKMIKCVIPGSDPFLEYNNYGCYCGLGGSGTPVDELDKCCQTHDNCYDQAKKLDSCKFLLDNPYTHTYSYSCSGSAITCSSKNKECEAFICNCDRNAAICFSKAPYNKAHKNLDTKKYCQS
Active calls of the source: *; . = no result shown. This is a sample that favours compounds with a hit; in the whole collection about 2.3% have one here.

SMILES	SR-BI HDL uptake	SR-BI DiI-HDL act	CAL PDZ FP-1	ATG4B inhibitor	CAL PDZ FP-2	PLA2 counter	others
CC1(C)C(=O)CCC2C1=CCC1C2CCC2(C)C(O)CCC12 (stereo unspecified)	27.2	-27.2	.	-17.3	-0.7	.
Cc1cccc(C2=NCC(=O)N(CC(=O)NCc3ccco3)c3sc4c(c32)CCCC4)c1	77.3*	-77.3	-0.5	11.8	-0.2	.
CCOc1ccccc1N=C1SCCCN1C	25.5	-25.5	.	4.6	-0.1	.
Cc1ccc(-c2nn(Cc3ccccc3)cc2C=O)cc1C	25.8	-25.8	0.1	61.3*	-0.1	77.7*
O=C(N/N=C/c1c(O)n(C2CCCCC2)c(=S)[nH]c1=O)c1ccccc1	14.8	-14.8	-0.5	3.0	-0.9	.
Cc1ccc(-c2nn(Cc3ccccc3)cc2C=O)cc1	-42.2	42.2	-4.5	48.0*	-1.0	58.8*
O=C(Nc1ccccc1F)OC1CN2CCC1CC2 (stereo unspecified)	84.0*	-84.0	3.0	5.4	-1.2	.	DiI quencher=-2.8%
COc1ccc(S(=O)(=O)N2CC3CC(C2)c2cccc(=O)n2C3)cc1 (stereo unspecified)	9.2	-9.2	3.1	1.9	-0.8	.
Clc1ccccc1N1CCN(Cc2ccc3c(c2)OCO3)CC1	10.3	-10.3	-2.3	23.3	.	.
CCN(CC)C(=O)c1ccc(NC(=S)NC(=O)CCc2ccccc2)cc1	25.8	-25.8	9.6	0.3	-0.2	.
CN(C(=O)Oc1cccc2ccccc12)C1C=CCC1 (stereo unspecified)	-2.5	2.5	-1.6	4.4	0.3	.
COC(=O)C1=C(C(=O)OC)C2OC1c1cc3ccccc3cc12	-3.9	3.9	6.0	-12.8	0.7	.
CCOC(=O)CC(SP1(=S)OCC2(CC=CCC2)CO1)C(=O)OCC (stereo unspecified)	8.6	-8.6	-4.4	-6.2	1.1	.
CC1OC(OC2C=C3CCC4C(CCC5(C)C(c6ccc(=O)oc6)CCC45O)C3(C)CC2)C(O)C(OC2OC(CO)C(O)C(O)C2O)C1O (stereo unspecified)	-2.3	2.3	-5.2	2.4	-1.8	.
O=C(c1cccc(Cl)c1)C1CCCN(Cc2ccon2)C1 (stereo unspecified)	-16.0	16.0	-0.4	10.5	-2.9	.
CCCCCCn1c(=O)c(C(=O)Nc2cnccn2)c(O)c2ccccc21	81.6*	-81.6	-0.5	-2.6	-2.9	.	DiI quencher=-5.1%
CNC(=S)N1CCn2cccc2C1c1cccnc1 (stereo unspecified)	-3.3	3.3	77.7*	0.3	6.7	.
Cc1ccc(-c2nn(Cc3ccccc3)cc2C(=O)O)cc1	.	.	-0.3	-3.1	-0.5	.
O=C1CC23c4ccccc4N4C(=O)CC5OCC=C6CN1C2CC6C5C43 (stereo unspecified)	-6.4	6.4	-5.8	-7.5	0.0	.
COc1ccc(CN2C(=O)NC(=O)/C(=C/c3ccc(OC)c(OC)c3OC)C2=O)cc1	-379.8	379.8*	-1.0	-1.0	0.8	.
O=C(N/N=C/c1c(O)n(Cc2ccco2)c(=O)[nH]c1=O)c1ccccc1O	80.3*	-80.3	6.1	3.5	1.3	.
CC(C)(O)C1C2OC(=O)C1C1(O)CC3OC34C(=O)OC2C14C (stereo unspecified)	-3.8	3.8	-1.5	-5.4	-0.9	.
CC12CC(c3ccccc3O1)C(C(=O)OCc1ccccc1)C(=O)N2 (stereo unspecified)	9.4	-9.4	-0.8	-3.4	-4.2	.
N#CC1c2ccccc2-n2nncc2CN1Cc1cc(Cl)cc(Cl)c1 (stereo unspecified)	-20.4	20.4	8.2	0.5	-1.7	.
Clc1ccccc1CN1CCN(c2ccccc2Cl)CC1	-26.4	26.4	-2.0	46.2*	-2.2	46.8	ATG4B confirm=69.6*
SMILES	SR-BI HDL uptake	SR-BI DiI-HDL act	CAL PDZ FP-1	ATG4B inhibitor	CAL PDZ FP-2	PLA2 counter	others
Cc1c(C)c2ccc(OCC(=O)N3CCC(C(=O)O)(c4ccccc4)CC3)c(C)c2oc1=O	-22.8	22.8	2.3	-10.0	-0.3	.
Cc1cc(OCC(=O)NC(Cc2ccc(Cl)cc2)C(=O)O)c2c3c(c(=O)oc2c1)CCCC3 (stereo unspecified)	9.6	-9.6	-3.3	45.0*	-1.4	72.0*
C[C@]12CCC3C(CC[C@H]4C[C@H](O)CC[C@]34C)C1CCC2=O (stereo partly specified)	-11.2	11.2	-5.4	-13.2	-1.0	.
CC(C)(C)c1ccc(S(=O)(=O)N2CC3CC(C2)c2cccc(=O)n2C3)cc1 (stereo unspecified)	-11.6	11.6	-3.2	-6.9	-0.2	.	DiI quencher=0.3%
O=c1c2ccccc2nc(/C=C/c2ccccc2)n1-c1ccccc1O	-5.6	5.6	-2.4	61.6*	.	70.0*
Cc1ccc(CN2C3CCCC2CC(NC(=S)NCc2ccccc2)C3)cc1 (stereo unspecified)	7.8	-7.8	-1.8	43.1*	-0.1	39.5	ATG4B confirm=67.3*
CN(C)[C@@H]1C(=O)C(C(N)=O)=C(O)[C@@]2(O)C(=O)C3=C(O)c4c(O)ccc(Cl)c4[C@@](C)(O)C3C[C@@H]12 (stereo partly specified)	-21.2	21.2	6.7	79.8*	0.1	13.0	ATG4B confirm=47.2*
COC1CCC(OC2CC(C3(C)CCC4(CC(O)C(C)C(C(C)/C=C(\C)C(=O)C(C)CC(C)C(=O)O)O4)O3)OC3(OC(C4OC(O)(CO)C(C)CC4C)CC3C)C2C)OC1C (stereo unspecified)	-16.1	16.1	-0.4	-2.9	0.3	.
CC(C)c1ccc(-n2c(O)c(/C=N/NC(=O)c3ccncc3)c(=O)[nH]c2=O)cc1	12.2	-12.2	-5.2	-3.8	-0.5	.
CCOC(=O)C1=C(C)N(C)C2(C)CC1c1ccccc1O2 (stereo unspecified)	13.7	-13.7	-0.9	48.3*	-0.8	25.7
COc1ccc(-c2cc(=Nc3cccc(C(=O)O)c3)c3cc(C)ccc3o2)cc1	-1.5	1.5	-4.1	60.8*	-5.2	76.1*

High-throughput results from PubChem.
